Experiments:
[1] = AUC (0 to infinity) in patient with hepatic insufficiency at 400 mg, po administered as single dose; format: ADME, organism-based; design: dose 400 mg, route oral, time infinity; conditions: human, plasma
Method in brief: (§1)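 Single 400-mg oral dose given fasted (fasting stated for the renal study). Assay: validated reverse-phase HPLC-MS/MS, LLOQ 2 ng/ml, range 2 to 1,000 ng/ml. AUC0-∞ = AUC0-last by linear/log trapezoid plus extrapolation. Cmax is read from the data. C12 is the nominal 12-h concentration. Values converted to nM (MW 444.4).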

[2] = Cmax in patient with hepatic insufficiency at 400 mg, po administered as single dose; format: ADME, organism-based; design: dose 400 mg, route oral; conditions: human, in vivo; method in brief: as §1
[3] = Plasma concentration in patient with hepatic insufficiency at 400 mg, po administered as single dose measured at 12 hrs post dose; format: ADME, organism-based; conditions: human, read-out: Activity; method in brief: as §1
[4] = Tmax in patient with hepatic insufficiency at 400 mg, po administered as single dose; format: ADME, organism-based; conditions: human, in vivo
Method in brief: (§2)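 Tmax is taken by inspection of the plasma concentration data, using nominal sampling times. Single 400-mg oral dose; plasma sampled from 0 to 72 h, or to 96 h in the hepatic study. Raltegravir is measured by validated reverse-phase HPLC-MS/MS (LLOQ 2 ng/ml).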

[5] = Primary phase half life in patient with hepatic insufficiency at 400 mg, po administered as single dose; format: ADME, organism-based; conditions: human, in vivo
Method in brief: (§3)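 Single 400-mg oral raltegravir dose, fasted (stated for study II); patients and matched healthy controls. Plasma sampled at 0–72 h (to 96 h in hepatic study only), quantified by validated reverse-phase HPLC-MS/MS (LLOQ 2 ng/ml), converted to nM (MW 444.4). Profiles fit biexponentially (Gauss-Newton, Levenberg-Hartley; weighting 1/predicted concentration²); each phase t1/2 = ln(2)/rate constant.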

[6] = Terminal half life in patient with hepatic insufficiency at 400 mg, po administered as single dose; format: ADME, organism-based; conditions: human, in vivo; method in brief: as §3
[7] = AUC (0 to infinity) in healthy human at 400 mg, po administered as single dose; format: ADME, organism-based; design: dose 400 mg, route oral, time infinity; conditions: plasma; method in brief: as §1
[8] = Cmax in healthy human at 400 mg, po administered as single dose; format: ADME, organism-based; design: dose 400 mg, route oral; conditions: in vivo; method in brief: as §1
[9] = Plasma concentration in healthy human at 400 mg, po administered as single dose measured at 12 hrs post dose; format: ADME, organism-based; conditions: read-out: Activity; method in brief: as §1
[10] = Primary phase half life in healthy human at 400 mg, po administered as single dose; format: ADME, organism-based; conditions: in vivo; method in brief: as §3
[11] = Terminal half life in healthy human at 400 mg, po administered as single dose; format: ADME, organism-based; conditions: in vivo; method in brief: as §3
[12] = AUC (0 to infinity) in patient with severe renal insufficiency at 400 mg, po administered as single dose; format: ADME, organism-based; design: dose 400 mg, route oral, time infinity; conditions: human, plasma; method in brief: as §1
[13] = Cmax in patient with severe renal insufficiency at 400 mg, po administered as single dose; format: ADME, organism-based; design: dose 400 mg, route oral; conditions: human, in vivo; method in brief: as §1
[14] = Plasma concentration in patient with severe renal insufficiency at 400 mg, po administered as single dose measured at 12 hrs post dose; format: ADME, organism-based; conditions: human, read-out: Activity; method in brief: as §1
[15] = Tmax in patient with severe renal insufficiency at 400 mg, po administered as single dose; format: ADME, organism-based; conditions: human, in vivo; method in brief: as §2
[16] = Primary phase half life in patient with severe renal insufficiency at 400 mg, po administered as single dose; format: ADME, organism-based; conditions: human, in vivo; method in brief: as §3
[17] = Terminal half life in patient with severe renal insufficiency at 400 mg, po administered as single dose; format: ADME, organism-based; conditions: human, in vivo; method in brief: as §3
Homo sapiens [18] = assay: Drug level in patient with severe renal insufficiency assessed as recovery of unchanged drug at 400 mg, po administered as single dose; format: ADME, organism-based; conditions: in vivo
Method in brief: (§4)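 Renal study, 10 patients plus 10 matched controls. Urine collected predose and at 0–4, 4–8, 8–12 and 12–24 h after a fasted 400-mg oral dose. Urine diluted and injected directly for HPLC-MS/MS (LLOQ 0.25 µg/ml, range 0.25–25 µg/ml). fe = total amount excreted unchanged ÷ dose × 100%. CLR = […] ÷ plasma AUC0-24.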

[19] = Renal clearance in patient with severe renal insufficiency at 400 mg, po administered as single dose; format: ADME, organism-based, Kidney; conditions: human, in vivo, read-out: CL_renal; method in brief: as §4
[20] = Renal clearance in healthy human at 400 mg, po administered as single dose; format: ADME, organism-based, Kidney; conditions: in vivo, read-out: CL_renal; method in brief: as §4
Homo sapiens [21] = assay: Ratio of Cmax in patient with hepatic insufficiency to Cmax in healthy human at 400 mg, po administered as single dose; format: ADME, organism-based; conditions: in vivo
Method in brief: (§5)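 Single 400-mg oral raltegravir dose to patients (moderate hepatic or severe renal insufficiency) and matched healthy controls; plasma raltegravir measured by HPLC-MS/MS. Cmax read by inspection, ln-transformed. Geometric mean ratio (patient/healthy) with 90% CI from ANCOVA least-squares means: population and sex fixed effects, age and BMI covariates.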

Homo sapiens [22] = assay: Ratio of plasma concentration in patient with hepatic insufficiency to plasma concentration in healthy human at 400 mg, po administered as single dose measured at 12 hrs post dose; format: ADME, organism-based; conditions: in vivo
Method in brief: (§6)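 Geometric mean ratio, patients/matched healthy controls, for AUC0-∞, Cmax and C12 after a single 400-mg oral dose. Data are natural-log transformed. 90% CIs come from ANCOVA least-squares means, with population and sex as fixed effects and age and BMI as covariates, then exponentiated. n = 8 per group.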

Homo sapiens [23] = assay: Ratio of Cmax in patient with severe renal insufficiency to Cmax in healthy human at 400 mg, po administered as single dose; format: ADME, organism-based; conditions: in vivo; method in brief: as §5
Homo sapiens [24] = assay: Ratio of plasma concentration in patient with hepatic insufficiency to plasma concentration in healthy human at 400 mg, po administered as single dose; format: ADME, organism-based; conditions: in vivo; method in brief: as §6
Homo sapiens [25] = assay: Toxicity in human assessed as headache at 400 mg, po administered as single dose; format: organism-based; conditions: in vivo
Method in brief: (§7)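 Safety assessed throughout each study by clinical and laboratory evaluations after a single 400-mg oral dose. Relatedness of adverse experiences to the drug was judged by the investigator.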

Homo sapiens [26] = assay: Toxicity in human assessed as mouth ulceration at 400 mg, po administered as single dose; format: organism-based; conditions: in vivo; method in brief: as §7

`Cc1nnc(C(=O)NC(C)(C)c2nc(C(=O)NCc3ccc(F)cc3)c(O)c(=O)n2C)o1` [RALTEGRAVIR] gave an AUC(0-inf) [1] of 17.7 µM·h, a Cmax [2] of 4.41 µM and a concentration at 12 h [3] of 0.143 µM. For the same compound, the Tmax [4] was 2.5 h, the half-life [5] was 1.49 h and the half-life [6] was 7 h. The AUC(0-inf) [7] was 19.7 µM·h, the Cmax [8] was 5.68 µM and the concentration at 12 h [9] was 0.105 µM. The half-life [10] was 1.1 h, the half-life [11] was 9.3 h and the AUC(0-inf) [12] was 16.8 µM·h. It also gave a Cmax [13] of 3.85 µM, a concentration at 12 h [14] of 0.135 µM and a Tmax [15] of 3.5 h. The half-life [16] was 1.38 h, the half-life [17] was 17.2 h and the “fold change (FC)” value (Homo sapiens [18]) was 0.5. It also gave a CL renal [19] of 2.7 mL/min, a CL renal [20] of 31.5 mL/min and a Cmax (Ratio) (Homo sapiens [21]) of 0.63. It also gave an Activity (Homo sapiens [22]) of 1.26 nM, a Cmax (Ratio) (Homo sapiens [23]) of 0.68 and an Activity (Homo sapiens [24]) of 1.26 nM. For the same compound, the Activity (Homo sapiens [25]) was “Toxic” and the Activity (Homo sapiens [26]) was “Toxic”.

From ChEMBL document CHEMBL1649175, “Lack of a clinically important effect of moderate hepatic insufficiency and severe renal insufficiency on raltegravir pharmacokinetics” (Antimicrob Agents Chemother, 2009)
